Data reported in ChEMBL document CHEMBL1135478, “From imidazoles to pyrimidines: new inhibitors of cytokine release” (J Med Chem, 2002).

Legend:
MAP kinase p38 [1] = biological target: T1, MAP kinase p38 (Homo sapiens, UniProt O15264+Q15759+Q16539+P53778); assay: Inhibition of Mitogen-activated protein kinase p38; type: protein assay
MAP kinase p38 [2] = biological target: T1, MAP kinase p38; assay: Inhibition of p38 MAP kinase related interleukin (IL1-beta (cytokine) release from human whole blood; type: functional, tissue-based
Method in brief: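 Human whole blood preincubated 15 min (37 °C, 5% CO₂) with compound from 70:30 Cremophor EL/ethanol stock dilutions (vehicle 1% in all samples). Stimulated with LPS (E. coli 026:B6), 1 µg/mL, 4 h, 37 °C. Reaction stopped on ice, then centrifuged. Supernatant IL-1β measured by ELISA. IC50 read from semilog plot of % reduction vs vehicle controls. At least duplicate.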

MAP kinase p38 [3] = biological target: T1, MAP kinase p38; assay: Inhibition of p38 MAP kinase related TNF-alpha release from human whole blood; type: functional, tissue-based
MAP kinase p38 [4] = biological target: T1, MAP kinase p38; assay: Inhibition of p38 MAP kinase related TNF-alpha release from peripheral blood mononuclear cells (PBMC); type: functional
MAP kinase p38 [5] = biological target: T1, MAP kinase p38; assay: Inhibition of p38 MAP kinase related interleukin (IL1-beta (cytokine) release from human peripheral blood mononuclear cells

Row | SMILES | IC50 (MAP kinase p38 [1]) | IC50 (MAP kinase p38 [2]) | IC50 (MAP kinase p38 [3]) | IC50 (MAP kinase p38 [4]) | IC50 (MAP kinase p38 [5])
1 | C[S+]([O-])c1ccc(CSc2nc(-c3ccc(F)cc3)c(-c3ccncc3)[nH]2)cc1 (stereo unspecified) | 4 µM | 2.78 µM | 20.3 µM | 3.65 µM | 0.88 µM
2 | C[S+]([O-])c1cccc(CSc2nc(-c3ccc(F)cc3)c(-c3ccncc3)[nH]2)c1 (stereo unspecified) |  | 4.1 µM | 33.5 µM | 23.5 µM | 1 µM
3 | C[S+]([O-])c1ccccc1CSc1nc(-c2ccc(F)cc2)c(-c2ccncc2)[nH]1 (stereo unspecified) |  | 4 µM | 47.5 µM | 15 µM | 0.9 µM
4 | CS(=O)(=O)c1ccc(CSc2ncc(-c3ccc(F)cc3)c(-c3ccncc3)n2)cc1 |  | > 100 µM | > 100 µM | 17.8 µM | 7.7 µM
5 | C[S+]([O-])c1ccc(CSc2ncc(-c3ccc(F)cc3)c(-c3ccncc3)n2)cc1 (stereo unspecified) | 36 µM | 45.5 µM | 95.5 µM | 14.1 µM | 5.6 µM
6 | C[S+]([O-])c1ccc(CSc2ncc(-c3ccc(F)cc3)c(-c3cccnc3)n2)cc1 (stereo unspecified) |  | > 100 µM | > 100 µM | 54 µM | 75.5 µM
7 | C[S+]([O-])c1cccc(CSc2ncc(-c3ccc(F)cc3)c(-c3ccncc3)n2)c1 (stereo unspecified) | 19 µM |  |  | 6.5 µM | 5.4 µM
8 | C[S+]([O-])c1ccc(CSc2nc(O)c(-c3ccc(F)cc3)c(-c3ccncc3)n2)cc1 (stereo unspecified) |  | > 100 µM | > 100 µM | 27 µM | 25.5 µM
9 | CSc1ccc(CSc2ncc(-c3ccc(F)cc3)c(-c3ccncc3)n2)cc1 |  | > 100 µM | > 100 µM | 60 µM | 7.4 µM
10 | C[S+]([O-])c1ccc(CSc2ncc(-c3ccncc3)c(-c3ccc(F)cc3)n2)cc1 (stereo unspecified) |  | > 100 µM | > 100 µM | 29.9 µM | 17.8 µM
